Shown are actives, neighbours in structure and some others; about 11% of the full set was active somewhere.
SF-1 act: activates the human nuclear receptor SF-1; Q13285; CHO-K1 Gal4-SF-1 LBD luciferase reporter; % increase over DMSO SF-1-specific signal; activation, % at 10 µM; 65,000 compounds, 1.9% hits; AID 522;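 active = activation above the mean activation of all tested compounds plus 3 SD, cut at about 50% in these data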
Target sequence (Q13285 whole entry, looked up, the tested form may be a part): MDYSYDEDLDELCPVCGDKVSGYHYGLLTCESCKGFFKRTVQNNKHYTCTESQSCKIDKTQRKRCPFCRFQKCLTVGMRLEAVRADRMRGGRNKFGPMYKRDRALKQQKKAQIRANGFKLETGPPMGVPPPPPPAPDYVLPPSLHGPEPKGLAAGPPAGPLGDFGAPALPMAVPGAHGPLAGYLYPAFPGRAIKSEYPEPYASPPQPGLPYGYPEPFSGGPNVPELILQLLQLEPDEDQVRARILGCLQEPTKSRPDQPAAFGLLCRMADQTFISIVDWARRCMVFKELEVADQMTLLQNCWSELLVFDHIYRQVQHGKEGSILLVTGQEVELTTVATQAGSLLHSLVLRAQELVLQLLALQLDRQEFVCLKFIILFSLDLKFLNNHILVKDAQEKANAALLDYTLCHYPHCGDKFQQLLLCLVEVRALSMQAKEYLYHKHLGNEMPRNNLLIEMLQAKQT
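Compound – one dose, 10 µM compound, 1% DMSO · Test system – transient Gal4-SF-1 LBD reporter, CHO-K1 · Input – 4,000 cells in each well · Read-out basis – percent activation relative to DMSO median and mock-transfected background · Replicates – single measurement per compound · Technique – steady-glow luciferase luminescence, read after 15 min reagent incubation · Timing – 20 h compound treatment, 37 °C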
M1 ag: activates the M1 muscarinic receptor; AID 626; CHO-M1 cells, Fluo-4 calcium fluorescence, agonist mode; active compounds read high; B-score at 10 µM; 64,000 compounds, 3% hits;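 active = fluorescence rise, raw or as B-score row- and column-corrected plate score, outside the 99.7% band of its plate's samples, either direction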
mHtt clearance: compounds clearing mutant huntingtin protein; 47,000 compounds, 0.42% hits; HeLa Exon1htt(103Q)mCFP, aggregate imaging; zero = plate's median compound well; AID 853; inhibition, % at 1.5 µM;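 active = inhibition of aggregate fluorescence above about 70%, also judged a hit by eye on the cell image, limit read from the data, passing the limit was not always enough; inconclusive = no rule stated for this call; inactive = not judged a hit on image review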;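 note: cells exposed to compound for three days before fixation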
D1 allo mod: D1 dopamine receptor (human) allosteric modulation. P21728. HEK293 D1, CRE-luciferase, dopamine EC30 potentiation; actives deviate in either direction. B-score at 10 µM. 58,000 compounds, 5.9% hits. AID 641;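 active = luminescence count or its row- and column-corrected plate score outside the 99.7% band of the plate's sample wells, on either side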
RORa activator: activators of human nuclear receptor RORA. CHO-K1 Gal4-RORA LBD luciferase reporter, luminescence; percent increase over mock-subtracted basal signal. activation, % at 10 µM. 65,000 compounds, 1.5% hits. AID 560;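 active = activation above the mean of all tested compounds plus 3 SD, cut at about 49% in these data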;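 note: 0% = DMSO-treated RORA cells and 100% = added signal equal to DMSO minus mock-transfected cells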
M1 antagonist: antagonists of rat M1 muscarinic receptor. P08482. CHO-M1 cells, Fluo-4 calcium, ACh EC80 antagonist mode; active compounds read low. B-score at 10 µM. 64,000 compounds, 3.4% hits;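 active = calcium fluorescence response, raw or row-and-column corrected B-score, differing from the plate sample mean either way at a set confidence level, mostly lower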
M1 agonist conf: rat M1 muscarinic agonism, confirmation | 1,700 compounds, 19% hits | AID 1488 | CHO-M1 cells, Fluo-4 calcium fluorescence, agonist mode; actives lie on both sides | shares compounds with M1 ag | fluorescence change (max-min) at 10 µM;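 active = fluorescence change differs from the solvent-only DMSO control mean at a set confidence level in both duplicate runs; inconclusive = differs from solvent-only control mean in just one of two runs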;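 note: an EC20 dose of acetylcholine follows compound addition during the same imaging run; raw fluorescence intensity difference in instrument units with no normalization to controls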
M4 agonist ctr: counter-screen for M1 agonists: activity at rat M4 receptor | shares compounds with M1 ag | CHO M4/Gqi5 cells, Fluo-4 calcium fluorescence, agonist mode; actives lie on both sides | fluorescence change (max-min) at 10 µM | 1,700 compounds, 9% hits | AID 1741;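 active = fluorescence change differing from the plate's solvent-only control wells at 99.7% confidence in both duplicates, whether higher or lower; inconclusive = differs from solvent controls in only one of two duplicates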
The depositor's hits bear a star.

How did CC(=O)N1CCc2cc(S(=O)(=O)CCC(=O)Nc3c(C)n(C)n(-c4ccccc4)c3=O)ccc21 do in these assays?
SF-1 act: 17; M1 ag: 8.6*; mHtt clearance: 5; D1 allo mod: -0.53; RORa activator: -3; M1 antagonist: -0.51; M1 agonist conf: inconclusive; M4 agonist ctr: -32

What do the screens show for `CS(=O)(=O)N1CCC(C(=O)Nc2ccc(Oc3ccccc3)cc2)CC1`?
SF-1 act: 0; M1 ag: 3.2*; mHtt clearance: 18; D1 allo mod: 0.021; RORa activator: -14; M1 antagonist: -0.53; M1 agonist conf: inconclusive; M4 agonist ctr: -70

How did S=c1nc(C2CCCCC2)[nH][nH]1 do in these assays?
SF-1 act: 2; M1 ag: -0.047; D1 allo mod: -0.13; RORa activator: 24; M1 antagonist: -0.11

Results for CCOC(=O)C1CCCN(c2nc(C)nc3c2oc2ccccc23)C1 (stereo unspecified) ?
SF-1 act: -17; M1 ag: 1.8*; mHtt clearance: 20; RORa activator: 8; M1 antagonist: 0.57; M1 agonist conf: -8.2; M4 agonist ctr: -29

How did CCOc1ccc(CC(=O)Nc2c(C(N)=O)oc3ccc(Br)cc23)cc1OCC do in these assays?
SF-1 act: 0; M1 ag: 3.1*; RORa activator: 2; M1 antagonist: -0.33; M1 agonist conf: -19; M4 agonist ctr: -24

Results for CCCOc1nc2c(c(=O)n(C)c(=O)n2C)n1Cc1cccc2ccccc12 ?
SF-1 act: -24; M1 ag: 3.6*; mHtt clearance: 54; D1 allo mod: -0.95; RORa activator: -13; M1 antagonist: -0.7; M1 agonist conf: inconclusive; M4 agonist ctr: -32

What do the screens show for `CC(=O)N=c1sc(C(C)(C)C)c(C)n1C`?
SF-1 act: 3; M1 ag: 0.61; D1 allo mod: 0.36; RORa activator: 15; M1 antagonist: -0.32

How did CCN1CCN(C(=O)c2ccc3c(=O)n(C4CCCC4)c(=S)[nH]c3c2)CC1 do in these assays?
SF-1 act: 1; M1 ag: 1.4*; mHtt clearance: -4; D1 allo mod: 0.81; RORa activator: 1; M1 antagonist: -0.42; M1 agonist conf: -1; M4 agonist ctr: -27

What do the screens show for `Cc1ccc(Cl)cc1N1CCN(C(=O)c2cc3c(=O)n(C)c4ccccc4c3n2C)CC1`?
SF-1 act: -11; M1 ag: 7.4*; mHtt clearance: -100; D1 allo mod: -4*; RORa activator: 15; M1 antagonist: -1.7; M1 agonist conf: -11; M4 agonist ctr: -56

How did CC(C)=CC(=O)Nc1ccc(Br)cc1 do in these assays?
SF-1 act: 46; M1 ag: -0.1; D1 allo mod: -1.9; RORa activator: 37; M1 antagonist: -0.67

What do the screens show for `COc1ccc(C2=NOC(C(=O)NCCCn3ccnc3)C2)cc1` (stereo unspecified)?
mHtt clearance: 10

How did O=C1CCN2C=Nc3cccc4ccc1c2c34 do in these assays?
SF-1 act: -8; M1 ag: 493*; mHtt clearance: 12; RORa activator: -2; M1 antagonist: -11*; M1 agonist conf: 3266*; M4 agonist ctr: 2765*

How did COCC(C)n1c(C)cc(C(=O)CSc2nc3ccccc3c(=O)[nH]2)c1C (stereo unspecified) do in these assays?
SF-1 act: -3; M1 ag: 2.8*; RORa activator: 12; M1 antagonist: 0.74; M1 agonist conf: -15; M4 agonist ctr: -21

How did CCC/C(O)=N\S(=O)(=O)c1ccc(N=NN(C)C)cc1 do in these assays?
mHtt clearance: 6

What do the screens show for `COc1cccc(C(c2sc3ncnn3c2O)N2CCN(C(=O)c3ccco3)CC2)c1` (stereo unspecified)?
SF-1 act: 12; M1 ag: -0.99; D1 allo mod: -0.22; RORa activator: -6; M1 antagonist: 0.39

How did C=CCc1ccccc1OCC(O)CN1CCN(Cc2ccc3c(c2)OCO3)CC1 (stereo unspecified) do in these assays?
SF-1 act: -24; M1 ag: 6.9*; mHtt clearance: -118; D1 allo mod: -5.8*; RORa activator: -4; M1 antagonist: -5.4*; M1 agonist conf: 9.5; M4 agonist ctr: -22

How did CC(NS(=O)(=O)c1ccccc1)C(=O)NCc1ccco1 (stereo unspecified) do in these assays?
mHtt clearance: 59

How did CCN(C1CCCCC1)S(=O)(=O)c1ccc(S(=O)(=O)NCc2ccncc2)cc1 do in these assays?
SF-1 act: -52; M1 ag: 3.7*; mHtt clearance: -119; D1 allo mod: -1.3; RORa activator: -69; M1 antagonist: -2.2*; M1 agonist conf: 11; M4 agonist ctr: -28

What do the screens show for `Cc1cc(C)n(-c2nc(SCC(=O)NCC3CCCO3)c3c4c(sc3n2)CCCC4)n1` (stereo unspecified)?
SF-1 act: -10; M1 ag: -0.54; D1 allo mod: -0.054; RORa activator: -6; M1 antagonist: -0.2

What do the screens show for `CC(=O)Nc1ccccc1OCC(=O)c1cc(C)n(Cc2cccs2)c1C`?
SF-1 act: -70; M1 ag: 3.1*; RORa activator: -89; M1 antagonist: -2.4; M1 agonist conf: 22; M4 agonist ctr: -33

Results for COCCN(C(=O)CCC(=O)Nc1ccccn1)C(C(=O)NC1CCCC1)c1ccc(OC)cc1 (stereo unspecified) ?
SF-1 act: -10; M1 ag: -0.28; mHtt clearance: 3; RORa activator: -12; M1 antagonist: 0.21

How did O=c1c2c([nH]c3ccc(Br)cc13)CCCC2 do in these assays?
SF-1 act: -9; M1 ag: -0.92; D1 allo mod: -1.8; RORa activator: 9; M1 antagonist: 0.037

How did CC(=O)OCc1c(F)c(F)c(-n2nc(C)cc2C)c(F)c1F do in these assays?
SF-1 act: 5; M1 ag: 0.012; mHtt clearance: -26; D1 allo mod: -0.98; RORa activator: -1; M1 antagonist: -0.59

Results for O=C(NCc1ccco1)c1sc(=S)n2c1[nH]c(=O)c1ccccc12 ?
SF-1 act: 0; M1 ag: 12*; mHtt clearance: 12; D1 allo mod: -0.95; RORa activator: -4; M1 antagonist: -2; M1 agonist conf: 53; M4 agonist ctr: 35

What do the screens show for `Cc1cc(=O)oc2c3c4c(cc12)OCCN4CCC3`?
mHtt clearance: -10

Results for CCOc1cccc(C(=O)Nc2cccc(-c3nc4ncccc4o3)c2C)c1 ?
SF-1 act: 0; M1 ag: 4.2*; D1 allo mod: -0.84; RORa activator: 14; M1 antagonist: 0.11; M1 agonist conf: inconclusive; M4 agonist ctr: -80*

Screening results deposited in PubChem by several laboratories.
